Assay results from ChEMBL document CHEMBL3352237, “Synthesis and biological evaluation of novel peptide BF2 as an antibacterial agent against clinical isolates of vancomycin-resistant enterococci” (J Med Chem, 2014).
≈ marks a conversion by molar mass, not a printed value.

How the values were obtained:
Type in all cases: functional
Enterococcus faecium [1] = assay: Antibacterial activity against vancomycin-resistant Enterococcus faecium clinical isolate 23/240 after overnight incubation by two-fold serial dilution method
Enterococcus faecium [2] = assay: Antibacterial activity against vancomycin-resistant Enterococcus faecium clinical isolate 7/27 after overnight incubation by two-fold serial dilution method
Enterococcus faecium [3] = assay: Antibacterial activity against vancomycin-resistant Enterococcus faecium clinical isolate 8/224 after overnight incubation by two-fold serial dilution method
Enterococcus faecium [4] = assay: Antibacterial activity against vancomycin-resistant Enterococcus faecium clinical isolate 13246 after overnight incubation by two-fold serial dilution method
Enterococcus faecium [5] = assay: Antibacterial activity against vancomycin-resistant Enterococcus faecium clinical isolate 14643 after overnight incubation by two-fold serial dilution method
Enterococcus faecium [6] = assay: Antibacterial activity against vancomycin-resistant Enterococcus faecium clinical isolate 3864 after overnight incubation by two-fold serial dilution method
Enterococcus faecium [7] = assay: Antibacterial activity against vancomycin-resistant Enterococcus faecium clinical isolate 31386 after overnight incubation by two-fold serial dilution method
Enterococcus faecium [8] = assay: Antibacterial activity against vancomycin-resistant Enterococcus faecium clinical isolate 16115 after overnight incubation by two-fold serial dilution method
Enterococcus faecium [9] = assay: Antibacterial activity against vancomycin-resistant Enterococcus faecium clinical isolate 18906 after overnight incubation by two-fold serial dilution method
Enterococcus faecium [10] = assay: Antibacterial activity against vancomycin-resistant Enterococcus faecium clinical isolate 12875 after overnight incubation by two-fold serial dilution method
Enterococcus faecium [11] = assay: Antibacterial activity against vancomycin-resistant Enterococcus faecium clinical isolate 12/266 after overnight incubation by two-fold serial dilution method
Enterococcus faecium [12] = assay: Antibacterial activity against vancomycin-resistant Enterococcus faecium clinical isolate 30/48 after overnight incubation by two-fold serial dilution method
Enterococcus [13] = assay: Antibacterial activity against Enterococcus infected in Wistar albino rat assessed as reduction in cell count at 25 mg/kg, iv after 1 hr relative to control; parameters: scale not given: the % may be the effect or the level left
In short: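 Female Wistar albino rats, 40−45 days old, 125−150 g, 5 groups of 3. Enterococci were grown to log phase in MH broth, centrifuged at 1000g for 15 min, and diluted in PBS to 4 × 10^6 CFU/mL. Rats were inoculated i.v. and treated i.v. 1 h later with 12.5, 25 or 37.5 mg/kg peptide, PBS vehicle, or linezolid 25 mg/kg. Tail-vein blood taken 1 h post-treatment was plated on blood agar, incubated overnight at 37 °C, and colonies counted.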

Enterococcus faecium [14] = assay: Antibacterial activity against vancomycin-resistant Enterococcus faecium clinical isolate 31176 after overnight incubation by two-fold serial dilution method
Enterococcus faecium [15] = assay: Antibacterial activity against vancomycin-resistant Enterococcus faecium clinical isolate 5396 after overnight incubation by two-fold serial dilution method
Enterococcus faecium [16] = assay: Antibacterial activity against vancomycin-resistant Enterococcus faecium clinical isolate 10177 after overnight incubation by two-fold serial dilution method
Enterococcus faecium [17] = assay: Antibacterial activity against vancomycin-resistant Enterococcus faecium clinical isolate 16475 after overnight incubation by two-fold serial dilution method
Enterococcus [18] = assay: Antibacterial activity against vancomycin-resistant Enterococcus ATCC 51299 after overnight incubation by two-fold serial dilution method
Enterococcus faecium [19] = assay: Antibacterial activity against vancomycin-resistant Enterococcus faecium clinical isolate 5484 after overnight incubation by two-fold serial dilution method
Enterococcus faecium [20] = assay: Antibacterial activity against vancomycin-resistant Enterococcus faecium clinical isolate 15/213 after overnight incubation by two-fold serial dilution method
Enterococcus faecium [21] = assay: Antibacterial activity against vancomycin-resistant Enterococcus faecium clinical isolate 147969 after overnight incubation by two-fold serial dilution method
Enterococcus faecium [22] = assay: Antibacterial activity against vancomycin-resistant Enterococcus faecium clinical isolate 151495 after overnight incubation by two-fold serial dilution method
Enterococcus faecium [23] = assay: Antibacterial activity against vancomycin-resistant Enterococcus faecium clinical isolate 6/22 after overnight incubation by two-fold serial dilution method
Enterococcus [24] = assay: Antibacterial activity against vancomycin-resistant Enterococcus ATCC 29212 after overnight incubation by two-fold serial dilution method
Enterococcus faecium [25] = assay: Antibacterial activity against vancomycin-resistant Enterococcus faecium clinical isolate 27/221 after overnight incubation by two-fold serial dilution method
Enterococcus faecium [26] = assay: Antibacterial activity against vancomycin-resistant Enterococcus faecium clinical isolate 29/203 after overnight incubation by two-fold serial dilution method
Enterococcus faecium [27] = assay: Antibacterial activity against vancomycin-resistant Enterococcus faecium clinical isolate 28/211 after overnight incubation by two-fold serial dilution method
Enterococcus faecium [28] = assay: Antibacterial activity against vancomycin-resistant Enterococcus faecium clinical isolate 27/16917 after overnight incubation by two-fold serial dilution method; settings: isolate 27/1691
Enterococcus faecium [29] = assay: Antibacterial activity against vancomycin-resistant Enterococcus faecium clinical isolate 17301 after overnight incubation by two-fold serial dilution method
Enterococcus faecalis [30] = assay: Antibacterial activity against vancomycin-resistant Enterococcus faecalis clinical isolate 5642 after overnight incubation by two-fold serial dilution method
Enterococcus faecalis [31] = assay: Antibacterial activity against vancomycin-resistant Enterococcus faecalis clinical isolate 22626 after overnight incubation by two-fold serial dilution method
Enterococcus faecalis [32] = assay: Antibacterial activity against vancomycin-resistant Enterococcus faecalis clinical isolate 27728 after overnight incubation by two-fold serial dilution method
Enterococcus faecalis [33] = assay: Antibacterial activity against vancomycin-resistant Enterococcus faecalis clinical isolate 7670 after overnight incubation by two-fold serial dilution method
Enterococcus faecalis [34] = assay: Antibacterial activity against vancomycin-resistant Enterococcus faecalis clinical isolate 5648 after overnight incubation by two-fold serial dilution method
Enterococcus faecalis [35] = assay: Antibacterial activity against vancomycin-resistant Enterococcus faecalis clinical isolate 387702 after overnight incubation by two-fold serial dilution method
Enterococcus faecalis [36] = assay: Antibacterial activity against vancomycin-resistant Enterococcus faecalis clinical isolate 7077 after overnight incubation by two-fold serial dilution method
Enterococcus faecalis [37] = assay: Antibacterial activity against vancomycin-resistant Enterococcus faecalis clinical isolate 7079 after overnight incubation by two-fold serial dilution method
Enterococcus faecalis [38] = assay: Antibacterial activity against vancomycin-resistant Enterococcus faecalis clinical isolate 21/235 after overnight incubation by two-fold serial dilution method
Enterococcus faecalis [39] = assay: Antibacterial activity against vancomycin-resistant Enterococcus faecalis clinical isolate 22/203 after overnight incubation by two-fold serial dilution method
Enterococcus faecalis [40] = assay: Antibacterial activity against vancomycin-resistant Enterococcus faecalis clinical isolate 5814 after overnight incubation by two-fold serial dilution method
Enterococcus faecalis [41] = assay: Antibacterial activity against vancomycin-resistant Enterococcus faecalis clinical isolate 6093 after overnight incubation by two-fold serial dilution method
Enterococcus faecalis [42] = assay: Antibacterial activity against vancomycin-resistant Enterococcus faecalis clinical isolate 7846 after overnight incubation by two-fold serial dilution method
Enterococcus [43] = assay: Antibacterial activity against vancomycin-resistant Enterococcus ATCC 51299 by checkerboard titration method in presence of vancomycin
Enterococcus [44] = assay: Antibacterial activity against vancomycin-resistant Enterococcus ATCC 29212 by checkerboard titration method in presence of linezolid
Enterococcus [45] = assay: Antibacterial activity against vancomycin-resistant Enterococcus ATCC 51299 by checkerboard titration method in presence of linezolid
Enterococcus [46] = assay: Antibacterial activity against vancomycin-resistant Enterococcus ATCC 29212 by checkerboard titration method in presence of vancomycin

Molecule: CC(=O)NC[C@H]1CN(c2ccc(N3CCOCC3)c(F)c2)C(=O)O1 [LINEZOLID]
- MIC (Enterococcus faecium [1]): 1 µg/mL (≈ 2.96 µM)
- MIC (Enterococcus faecium [2]): 2 µg/mL (≈ 5.93 µM)
- MIC (Enterococcus faecium [3]): 1 µg/mL (≈ 2.96 µM)
- MIC (Enterococcus faecium [4]): 2 µg/mL (≈ 5.93 µM)
- MIC (Enterococcus faecium [5]): 2 µg/mL (≈ 5.93 µM)
- MIC (Enterococcus faecium [6]): 2 µg/mL (≈ 5.93 µM)
- MIC (Enterococcus faecium [7]): 2 µg/mL (≈ 5.93 µM)
- MIC (Enterococcus faecium [8]): 1 µg/mL (≈ 2.96 µM)
- MIC (Enterococcus faecium [9]): 2 µg/mL (≈ 5.93 µM)
- MIC (Enterococcus faecium [10]): 1 µg/mL (≈ 2.96 µM)
- MIC (Enterococcus faecium [11]): 2 µg/mL (≈ 5.93 µM)
- MIC (Enterococcus faecium [12]): 2 µg/mL (≈ 5.93 µM)
- Activity (Enterococcus [13]): 93.8%
- MIC (Enterococcus faecium [14]): 1 µg/mL (≈ 2.96 µM)
- MIC (Enterococcus faecium [15]): 1 µg/mL (≈ 2.96 µM)
- MIC (Enterococcus faecium [16]): 1 µg/mL (≈ 2.96 µM)
- MIC (Enterococcus faecium [17]): 1 µg/mL (≈ 2.96 µM)
- MIC (Enterococcus [18]): 2 µg/mL (≈ 5.93 µM)
- MIC (Enterococcus faecium [19]): 1 µg/mL (≈ 2.96 µM)
- MIC (Enterococcus faecium [20]): 1 µg/mL (≈ 2.96 µM)
- MIC (Enterococcus faecium [21]): 1 µg/mL (≈ 2.96 µM)
- MIC (Enterococcus faecium [22]): 1 µg/mL (≈ 2.96 µM)
- MIC (Enterococcus faecium [23]): 1 µg/mL (≈ 2.96 µM)
- MIC (Enterococcus [24]): 1 µg/mL (≈ 2.96 µM)
- MIC (Enterococcus faecium [25]): 1 µg/mL (≈ 2.96 µM)
- MIC (Enterococcus faecium [26]): 1 µg/mL (≈ 2.96 µM)
- MIC (Enterococcus faecium [27]): 2 µg/mL (≈ 5.93 µM)
- MIC (Enterococcus faecium [28]): 1 µg/mL (≈ 2.96 µM)
- MIC (Enterococcus faecium [29]): 1 µg/mL (≈ 2.96 µM)

Molecule: H-HWRLLLLKKH-OH
- MIC (Enterococcus faecalis [30]): 25 µg/mL
- MIC (Enterococcus faecium [1]): 25 µg/mL
- MIC (Enterococcus faecium [2]): 25 µg/mL
- MIC (Enterococcus faecalis [31]): 25 µg/mL
- MIC (Enterococcus faecium [3]): 25 µg/mL
- MIC (Enterococcus faecium [4]): 25 µg/mL
- MIC (Enterococcus faecium [5]): 25 µg/mL
- MIC (Enterococcus faecium [6]): 25 µg/mL
- MIC (Enterococcus faecium [7]): 25 µg/mL
- MIC (Enterococcus faecium [8]): 25 µg/mL
- MIC (Enterococcus faecalis [32]): 25 µg/mL
- MIC (Enterococcus faecalis [33]): 25 µg/mL
- MIC (Enterococcus faecium [9]): 25 µg/mL
- MIC (Enterococcus faecium [10]): 25 µg/mL
- MIC (Enterococcus faecalis [34]): 25 µg/mL
- MIC (Enterococcus faecalis [35]): 25 µg/mL
- MIC (Enterococcus faecium [11]): 25 µg/mL
- MIC (Enterococcus faecalis [36]): 25 µg/mL
- MIC (Enterococcus faecium [12]): 25 µg/mL
- MIC (Enterococcus faecium [14]): 25 µg/mL
- MIC (Enterococcus faecium [15]): 25 µg/mL
- MIC (Enterococcus faecium [16]): 25 µg/mL
- MIC (Enterococcus faecalis [37]): 25 µg/mL
- MIC (Enterococcus faecium [17]): 25 µg/mL
- MIC (Enterococcus [18]): 25 µg/mL
- MIC (Enterococcus faecium [19]): 25 µg/mL
- MIC (Enterococcus faecalis [38]): 25 µg/mL
- MIC (Enterococcus faecium [20]): 25 µg/mL
- MIC (Enterococcus faecium [21]): 25 µg/mL
- MIC (Enterococcus faecium [22]): 25 µg/mL
- MIC (Enterococcus faecium [23]): 25 µg/mL
- MIC (Enterococcus faecalis [39]): 25 µg/mL
- MIC (Enterococcus [24]): 25 µg/mL
- MIC (Enterococcus faecium [25]): 25 µg/mL
- MIC (Enterococcus faecalis [40]): 25 µg/mL
- MIC (Enterococcus faecium [26]): 25 µg/mL
- MIC (Enterococcus faecium [27]): 25 µg/mL
- MIC (Enterococcus faecalis [41]): 25 µg/mL
- MIC (Enterococcus faecalis [42]): 25 µg/mL
- MIC (Enterococcus faecium [28]): 25 µg/mL
- MIC (Enterococcus faecium [29]): 25 µg/mL

Molecule: H-RWRLLLLKRH-OH
- MIC (Enterococcus faecalis [30]): 12.5 µg/mL
- MIC (Enterococcus faecium [1]): 12.5 µg/mL
- MIC (Enterococcus faecium [2]): 12.5 µg/mL
- MIC (Enterococcus faecalis [31]): 12.5 µg/mL
- MIC (Enterococcus faecium [3]): 12.5 µg/mL
- MIC (Enterococcus faecium [4]): 12.5 µg/mL
- MIC (Enterococcus faecium [5]): 12.5 µg/mL
- MIC (Enterococcus faecium [6]): 12.5 µg/mL
- MIC (Enterococcus faecium [7]): 12.5 µg/mL
- MIC (Enterococcus faecium [8]): 12.5 µg/mL
- MIC (Enterococcus faecalis [32]): 12.5 µg/mL
- MIC (Enterococcus faecalis [33]): 12.5 µg/mL
- MIC (Enterococcus faecium [9]): 12.5 µg/mL
- MIC (Enterococcus faecium [10]): 12.5 µg/mL
- MIC (Enterococcus faecalis [34]): 12.5 µg/mL
- MIC (Enterococcus faecalis [35]): 12.5 µg/mL
- MIC (Enterococcus faecium [11]): 12.5 µg/mL
- MIC (Enterococcus faecalis [36]): 12.5 µg/mL
- MIC (Enterococcus faecium [12]): 12.5 µg/mL
- MIC (Enterococcus faecium [14]): 12.5 µg/mL
- MIC (Enterococcus faecium [15]): 12.5 µg/mL
- MIC (Enterococcus faecium [16]): 12.5 µg/mL
- MIC (Enterococcus faecalis [37]): 12.5 µg/mL
- MIC (Enterococcus faecium [17]): 12.5 µg/mL
- MIC (Enterococcus [18]): 12.5 µg/mL
- MIC (Enterococcus faecium [19]): 12.5 µg/mL
- MIC (Enterococcus faecalis [38]): 12.5 µg/mL
- MIC (Enterococcus faecium [20]): 12.5 µg/mL
- MIC (Enterococcus faecium [21]): 12.5 µg/mL
- MIC (Enterococcus faecium [22]): 12.5 µg/mL
- MIC (Enterococcus faecium [23]): 12.5 µg/mL
- MIC (Enterococcus faecalis [39]): 12.5 µg/mL
- MIC (Enterococcus [24]): 12.5 µg/mL
- MIC (Enterococcus faecium [25]): 12.5 µg/mL
- MIC (Enterococcus faecalis [40]): 12.5 µg/mL
- MIC (Enterococcus faecium [26]): 12.5 µg/mL
- MIC (Enterococcus faecium [27]): 12.5 µg/mL
- MIC (Enterococcus faecalis [41]): 12.5 µg/mL
- MIC (Enterococcus faecalis [42]): 12.5 µg/mL
- MIC (Enterococcus faecium [28]): 12.5 µg/mL
- MIC (Enterococcus faecium [29]): 12.5 µg/mL

Molecule: H-FLPLIGRVLSGIL-NH2 [TEMPORIN A]
- fractional inhibitory concentration index (FICI) (Enterococcus [43]): 1.5
- fractional inhibitory concentration index (FICI) (Enterococcus [44]): 0.75
- fractional inhibitory concentration index (FICI) (Enterococcus [45]): 0.75
- fractional inhibitory concentration index (FICI) (Enterococcus [46]): 1.25
